# Results: ChEMBL document CHEMBL1150360, “Design, synthesis, and QSAR studies of novel lysine derives as amino-peptidase N/CD13 inhibitors” (Bioorg Med Chem, 2008)
# Key:
# [1] = target: 72 kDa type IV collagenase (Homo sapiens, UniProt P08253); assay: Inhibition of MMP2
# Outline: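 Gelatinase A enzyme, synthetic substrate and inhibitor dissolved together in 50 mmol/L sodium borate, pH 8.5, and incubated 30 min at 37 °C. 0.03% TNBS then added and incubated a further 20 min. Absorbance read at 450 nm.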
# [2] = Inhibition of aminopeptidase N
# Outline: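 Porcine kidney microsomal aminopeptidase, 4 µg/mL final, preincubated 30 min at room temperature with inhibitor. Inhibitor solutions made in assay buffer and adjusted to pH 7.5. Substrate L-Leu-p-nitroanilide in 50 mM PBS, pH 7.2, at 37 °C; hydrolysis followed as absorbance change at 405 nm. IC50 determined.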
# 72 kDa type IV collagenase, sequence (P08253 whole entry): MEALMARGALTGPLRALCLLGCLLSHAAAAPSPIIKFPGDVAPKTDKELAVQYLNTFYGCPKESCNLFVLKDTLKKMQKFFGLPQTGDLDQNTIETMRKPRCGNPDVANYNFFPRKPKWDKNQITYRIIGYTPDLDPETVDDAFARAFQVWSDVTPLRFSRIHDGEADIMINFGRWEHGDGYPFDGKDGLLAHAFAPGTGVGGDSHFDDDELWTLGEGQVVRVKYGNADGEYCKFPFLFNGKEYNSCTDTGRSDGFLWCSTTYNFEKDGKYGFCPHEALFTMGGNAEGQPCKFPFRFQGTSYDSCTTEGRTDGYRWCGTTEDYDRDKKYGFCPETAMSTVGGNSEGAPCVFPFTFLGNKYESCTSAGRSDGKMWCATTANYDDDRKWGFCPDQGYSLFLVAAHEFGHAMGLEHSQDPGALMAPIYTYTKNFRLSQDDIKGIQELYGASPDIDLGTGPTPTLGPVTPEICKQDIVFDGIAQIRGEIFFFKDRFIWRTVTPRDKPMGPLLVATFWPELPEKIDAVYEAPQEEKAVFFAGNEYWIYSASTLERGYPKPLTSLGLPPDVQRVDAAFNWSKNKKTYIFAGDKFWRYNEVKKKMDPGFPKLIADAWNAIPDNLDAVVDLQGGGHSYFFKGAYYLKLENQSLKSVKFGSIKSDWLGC
IC50 [1] [µM],IC50 [2] [µM],pIC50 [2],Compound
3.14,167,3.78,O=C(NCCCC[C@H](NC(=O)c1cccnc1)C(=O)O)OCc1ccccc1
12.7,1250,2.9,O=C(NCCCC[C@H](NC(=O)c1cccs1)C(=O)O)OCc1ccccc1
8.76,292,3.54,O=C(NCCCC[C@H](NC(=O)c1ccncc1)C(=O)O)OCc1ccccc1
2.93,197,3.7,O=C(NCCCC[C@H](NC(=O)c1cnccn1)C(=O)O)OCc1ccccc1
17.8,127,3.9,O=C(NCCCC[C@H](NC(=O)c1ccc(Cl)cc1Cl)C(=O)O)OCc1ccccc1
50.5,215,3.67,O=C(/C=C/c1ccccc1)N[C@@H](CCCCNC(=O)OCc1ccccc1)C(=O)O
170,13.2,4.88,O=C(NCCCC[C@H](NC(=O)c1ccc(Cl)cc1Cl)C(=O)NO)OCc1ccccc1
8.08,159,3.8,O=C(NCCCC[C@H](NC(=O)c1ccco1)C(=O)NO)OCc1ccccc1
12.6,159,3.8,O=C(NCCCC[C@H](NC(=O)c1cccs1)C(=O)NO)OCc1ccccc1
11.7,95.8,4.02,O=C(NCCCC[C@H](NC(=O)c1cccc([N+](=O)[O-])c1)C(=O)NO)OCc1ccccc1
19.2,202,3.69,O=C(NCCCC[C@H](NC(=O)c1ccc([N+](=O)[O-])cc1)C(=O)O)OCc1ccccc1
25.5,91.2,4.04,O=C(NCCCC[C@H](NC(=O)c1ccncc1)C(=O)NO)OCc1ccccc1
8.49,1120,2.95,O=C(NCCCC[C@H](NC(=O)c1ccco1)C(=O)O)OCc1ccccc1
7.48,111,3.96,O=C(NCCCC[C@H](NC(=O)c1cccc([N+](=O)[O-])c1)C(=O)O)OCc1ccccc1
3.54,570,3.24,O=C(/C=C/c1ccccc1)N[C@@H](CCCCNC(=O)OCc1ccccc1)C(=O)NO
14.3,97,4.01,O=C(NCCCC[C@H](NC(=O)c1cnccn1)C(=O)NO)OCc1ccccc1
9.94,112,3.95,O=C(NCCCC[C@H](NC(=O)c1ccc(Br)cc1)C(=O)NO)OCc1ccccc1
8,94.3,4.03,O=C(NCCCC[C@H](NC(=O)c1cccnc1)C(=O)NO)OCc1ccccc1
32,108,3.97,O=C(NCCCC[C@H](NC(=O)c1ccc([N+](=O)[O-])cc1)C(=O)NO)OCc1ccccc1
13.1,188,3.73,O=C(NCCCC[C@H](NC(=O)c1ccc(Br)cc1)C(=O)O)OCc1ccccc1
22,15.5,–,CC(C)C[C@H](NC(=O)[C@@H](O)[C@H](N)Cc1ccccc1)C(=O)O [UBENIMEX]
